From ChEMBL document CHEMBL2311383, “Discovery of piperazin-1-ylpyridazine-based potent and selective stearoyl-CoA desaturase-1 inhibitors for the treatment of obesity and metabolic syndrome” (J Med Chem, 2013)
Active and inactive are the calls of the source. No cut-off for these calls is given here.

What was measured:
[1] = target: Acyl-CoA (8-3)-desaturase (Rattus norvegicus) (UniProt Q920R3); test: Inhibition of delta5 desaturase in Sprague-Dawley rat liver microsome at 10 uM; assay type: microsomes
Chain of Acyl-CoA (8-3)-desaturase (Rattus norvegicus) (Q920R3 whole entry, looked up): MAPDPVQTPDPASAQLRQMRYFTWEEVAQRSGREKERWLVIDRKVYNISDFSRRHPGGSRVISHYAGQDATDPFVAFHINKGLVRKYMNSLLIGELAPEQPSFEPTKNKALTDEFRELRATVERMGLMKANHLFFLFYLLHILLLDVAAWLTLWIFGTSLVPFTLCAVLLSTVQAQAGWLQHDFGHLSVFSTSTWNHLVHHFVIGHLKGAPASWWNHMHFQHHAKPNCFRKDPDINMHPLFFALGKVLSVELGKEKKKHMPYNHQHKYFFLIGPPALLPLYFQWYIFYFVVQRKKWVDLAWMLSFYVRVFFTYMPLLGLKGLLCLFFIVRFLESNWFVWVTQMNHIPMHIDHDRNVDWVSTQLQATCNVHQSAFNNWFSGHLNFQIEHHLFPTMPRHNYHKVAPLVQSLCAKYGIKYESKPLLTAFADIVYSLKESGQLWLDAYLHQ

[2] = test system: Rattus norvegicus; test: In vivo inhibition of SCD1 in Zucker-Fatty rat assessed as reduction of C18 plasma desaturation index at 1 mg/kg, po bid administered for 15 weeks; assay type: functional; conditions: 2520 h
In short: (§1)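 Plasma from Zucker fatty rats after 15 weeks oral 1 mg/kg twice daily. Lipids extracted by modified Folch, classes separated by TLC, hydrolyzed, derivatized and analyzed by GC against an internal standard. Desaturation index is the […] ratio for C16 and C18; n = 12, mean ± SEM.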

[3] = test system: Rattus norvegicus; test: In vivo inhibition of SCD1 in Zucker-Fatty rat assessed as reduction of C16 plasma desaturation index at 1 mg/kg, po bid administered for 15 weeks; assay type: functional; conditions: 2520 h; in short: as §1
[4] = test system: Rattus norvegicus; test: Antiobesity activity in Zucker-Fatty rat assessed as reduction in bone mineral content at 1 mg/kg, po bid administered for 15 weeks; assay type: functional, organism-based; parameters: dose 1 mg/kg
In short: (§2)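 Male Zucker fa/fa rats, 20 weeks old, chow ad libitum, 24 per group. Dosed orally twice daily (10 a.m., 4 p.m.) at 1 mg/kg for 15 weeks, suspended in 1% CMC/0.1% Tween 20/10% propylene glycol/water; vehicle controls. Body weight taken daily, change from day 0 over 12 weeks. At end: epididymal, retroperitoneal and mesenteric fat pads weighed; DEXA of carcass BMC, lean and fat mass; fat % = FM/(BMC+LM+FM); n = 12, mean ± SEM.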

[5] = test system: Rattus norvegicus; test: Antiobesity activity in Zucker-Fatty rat assessed as reduction in lean mass at 1 mg/kg, po bid administered for 15 weeks; assay type: functional, organism-based; parameters: dose 1 mg/kg; in short: as §2
[6] = test system: Rattus norvegicus; test: Antiobesity activity in Zucker-Fatty rat assessed as reduction in fat mass at 1 mg/kg, po bid administered for 15 weeks; assay type: functional; parameters: scale not given: the % may be the effect or the level left; in short: as §2
[7] = test system: Rattus norvegicus; test: Antiobesity activity in Zucker-Fatty rat assessed as reduction in body fat percentage at 1 mg/kg, po bid administered for 15 weeks relative to vehicle-treated control; assay type: functional; parameters: scale not given: the % may be the effect or the level left; in short: as §2
[8] = test system: Rattus norvegicus; test: Antiobesity activity in Zucker-Fatty rat assessed as reduction in combined visceral fat weight at 1 mg/kg, po bid administered for 15 weeks relative to vehicle-treated control; assay type: functional; parameters: scale not given: the % may be the effect or the level left; in short: as §2
[9] = test system: Rattus norvegicus; test: Antiobesity activity in Zucker-Fatty rat assessed as reduction in total body weight at 1 mg/kg, po bid administered upto 12 weeks relative to vehicle-treated control; assay type: functional; parameters: scale not given: the % may be the effect or the level left; in short: as §2
[10] = Clearance in Lewis rat at 1 mg/kg, iv; assay type: ADME, organism-based; parameters: dose 1 mg/kg, route intravenous; conditions: in vivo
In short: (§3)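 Lewis rats, IV 3 mg/kg and PO 10 mg/kg unless otherwise stated (some at PO 5 mg/kg, IV 1 mg/kg, or IV 1/PO 2 mg/kg). At least two rats IV, three rats PO, averaged. Plasma t1/2 (h), AUC 0–∞ (μM·h), Vss (L/kg), clearance ((L/h)/kg), Cmax (μM), Tmax (h), oral bioavailability (%).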

[11] = Volume of distribution at steady state in Lewis rat at 1 mg/kg, iv; assay type: ADME, organism-based; parameters: dose 1 mg/kg, route intravenous; conditions: in vivo, read-out: Vdss; in short: as §3
[12] = Half life in Lewis rat at 1 mg/kg, iv; assay type: ADME, organism-based; parameters: dose 1 mg/kg, route intravenous; conditions: in vivo; in short: as §3
[13] = Oral bioavailability in Lewis rat at 10 mg/kg; assay type: ADME, organism-based; conditions: in vivo; in short: as §3
[14] = Cmax in Lewis rat at 10 mg/kg, po; assay type: ADME, organism-based; parameters: dose 10 mg/kg, route oral; conditions: in vivo; in short: as §3
[15] = Tmax in Lewis rat at 10 mg/kg, po; assay type: ADME, organism-based; parameters: dose 10 mg/kg, route oral; conditions: in vivo; in short: as §3
[16] = test system: Rattus norvegicus; test: In vivo inhibition of SCD1 in po dosed Lewis rat liver microsome after 4 hrs; assay type: functional
In short: (§4)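 Lewis rats fed high-carbohydrate diet for one week, fasted 4 h, then dosed orally (0.1–1 mg/kg in 0.2% Tween 20/1% CMC; n = 4), killed 4 h later; ip arm 15 mg/kg once daily for two days. Liver microsomes prepared, SCD1 activity measured by tritiated water release from [9,10-3H]stearoyl-CoA. Mean ± SD of at least four rats.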

[17] = test system: Rattus norvegicus; test: In vivo inhibition of SCD1 in po dosed Lewis rat liver microsome at 0.1 to 1 mg/kg after 4 hrs; assay type: functional, organism-based; in short: as §4
[18] = test system: Rattus norvegicus; test: In vivo inhibition of SCD1 in Lewis rat liver microsome at 15 mg/kg, ip administered qd for 2 days; assay type: functional; conditions: 48 h, route intraperitoneal; in short: as §4
[19] = Apparent permeability from basolateral to apical side in human Caco2 cells; assay type: ADME, cell-based; conditions: Caco-2
In short: (§5)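 Caco-2 monolayers; apparent permeability a-to-b and b-to-a reported in 10⁻⁶ cm/s.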

[20] = Metabolic stability in rat liver microsome after 30 mins by LC/MS/MS analysis; assay type: ADME; conditions: liver microsomes, read-out: Stability
In short: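 Compound incubated 30 min with rat liver microsomes; percent parent remaining by LC/MS/MS.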

[21] = Apparent permeability from apical to basolateral side in human Caco2 cells; assay type: ADME, cell-based; conditions: Caco-2; in short: as §5
[22] = target: Acyl-CoA 6-desaturase (Rattus norvegicus) (UniProt Q9Z122); test: Inhibition of delta6 desaturase in Sprague-Dawley rat liver microsome using cis,cis-9,12-octadecadienoic acid substrate at 10 uM
Chain of Acyl-CoA 6-desaturase (Rattus norvegicus) (Q9Z122 whole entry, looked up): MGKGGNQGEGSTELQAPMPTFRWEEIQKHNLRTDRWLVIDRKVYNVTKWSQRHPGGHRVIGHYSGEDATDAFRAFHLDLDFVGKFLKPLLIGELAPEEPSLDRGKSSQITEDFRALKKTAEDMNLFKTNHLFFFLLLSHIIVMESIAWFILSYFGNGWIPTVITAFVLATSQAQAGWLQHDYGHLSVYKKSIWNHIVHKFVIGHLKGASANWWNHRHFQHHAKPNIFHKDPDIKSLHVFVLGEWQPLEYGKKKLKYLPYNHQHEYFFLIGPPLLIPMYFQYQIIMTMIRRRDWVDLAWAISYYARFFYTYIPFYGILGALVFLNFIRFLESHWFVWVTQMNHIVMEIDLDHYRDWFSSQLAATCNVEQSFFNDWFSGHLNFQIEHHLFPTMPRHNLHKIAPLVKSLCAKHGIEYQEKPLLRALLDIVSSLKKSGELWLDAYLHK

[23] = target: T1, Acyl-CoA desaturase 1 (Mus musculus, UniProt P13516); test: Inhibition of SCD1 in ICR mouse liver microsome using [9,10 3H]- stearoyl-Coenzyme A substrate assessed as decreased production of tritiated water after 20 min by scintillation counting analysis
T1 sequence (P13516 whole entry): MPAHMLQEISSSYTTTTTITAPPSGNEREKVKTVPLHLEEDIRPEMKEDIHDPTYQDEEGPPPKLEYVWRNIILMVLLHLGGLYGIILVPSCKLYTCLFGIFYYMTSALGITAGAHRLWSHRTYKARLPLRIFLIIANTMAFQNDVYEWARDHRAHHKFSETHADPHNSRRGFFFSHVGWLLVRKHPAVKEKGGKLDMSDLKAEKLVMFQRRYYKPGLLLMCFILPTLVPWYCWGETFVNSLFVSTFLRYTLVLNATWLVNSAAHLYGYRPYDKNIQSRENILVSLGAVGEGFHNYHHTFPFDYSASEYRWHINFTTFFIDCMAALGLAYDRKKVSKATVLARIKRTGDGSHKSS

[24] = target: T2, Stearoyl-CoA desaturase (Homo sapiens, UniProt O00767); test: Inhibition of SCD1 in human HepG2 cells using [14C]-stearate substrate assessed as decreased production of [14C]-oleic acid after 24 hrs; assay type: cell-based
T2 sequence (O00767 whole entry): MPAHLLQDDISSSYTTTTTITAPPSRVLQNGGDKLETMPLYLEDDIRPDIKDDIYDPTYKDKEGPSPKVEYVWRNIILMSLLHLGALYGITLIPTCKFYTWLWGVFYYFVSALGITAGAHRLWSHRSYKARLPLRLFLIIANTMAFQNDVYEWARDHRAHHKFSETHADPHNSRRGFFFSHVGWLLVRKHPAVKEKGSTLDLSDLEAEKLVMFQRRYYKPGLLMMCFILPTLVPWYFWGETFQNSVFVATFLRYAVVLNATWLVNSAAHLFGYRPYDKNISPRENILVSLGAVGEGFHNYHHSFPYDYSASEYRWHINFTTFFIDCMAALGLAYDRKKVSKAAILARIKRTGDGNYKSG

[25] = test system: Rattus norvegicus; test: In vivo inhibition of SCD1 in Lewis rat liver microsome at 1 mg/kg, po after 4 hrs
[26] = AUC (0 to infinity) in Lewis rat at 1 mg/kg, iv; assay type: ADME, organism-based; parameters: time infinity, dose 1 mg/kg, route intravenous; conditions: plasma; in short: as §3
[27] = Oral bioavailability in Lewis rat at 2 mg/kg; assay type: ADME, organism-based; conditions: in vivo; in short: as §3
[28] = AUC (0 to infinity) in Lewis rat at 2 mg/kg, po; assay type: ADME, organism-based; parameters: time infinity, dose 2 mg/kg, route oral; conditions: plasma; in short: as §3
[29] = Tmax in Lewis rat at 2 mg/kg, po; assay type: ADME, organism-based; parameters: dose 2 mg/kg, route oral; conditions: in vivo; in short: as §3
[30] = Cmax in Lewis rat at 2 mg/kg, po; assay type: ADME, organism-based; parameters: dose 2 mg/kg, route oral; conditions: in vivo; in short: as §3
[31] = Clearance in Lewis rat at 3 mg/kg, iv; assay type: ADME, organism-based; parameters: dose 3 mg/kg, route intravenous; conditions: in vivo; in short: as §3
[32] = Volume of distribution at steady state in Lewis rat at 3 mg/kg, iv; assay type: ADME, organism-based; parameters: dose 3 mg/kg, route intravenous; conditions: in vivo, read-out: Vdss; in short: as §3
[33] = Half life in Lewis rat at 3 mg/kg, iv; assay type: ADME, organism-based; parameters: dose 3 mg/kg, route intravenous; conditions: in vivo; in short: as §3

| Structure (SMILES) | inhibition [1] | clearance [10] | Vd [11] | half-life [12] | bioavailability [13] | Cmax [14] | Tmax [15] | Papp B→A [19] | remaining at 0.5 h [20] | Papp A→B [21] | inhibition [22] | IC50 [23] | inhibition in vivo at 15 mg/kg [18] | also measured |
| --- | --- | --- | --- | --- | --- | --- | --- | --- | --- | --- | --- | --- | --- | --- |
| O=C(Nc1ccc(Cl)cc1)c1ccc(N2CCN(C(=O)c3ccccc3C(F)(F)F)CC2)nn1 | inactive | – | – | – | – | – | – | 2 ×10⁻⁶ cm/s | 65% | 2 ×10⁻⁶ cm/s | inactive | 7 nM | – | inhibition [25]: Active |
| O=C(NCCC1CC1)c1ccc(N2CCN(C(=O)c3cc(Cl)ccc3C(F)(F)F)CC2)nn1 | inactive | – | – | – | 30% | 500 nM | 2.3 h | 30 ×10⁻⁶ cm/s | 69% | 32 ×10⁻⁶ cm/s | inactive | 12 nM | > 60% | clearance [31]: 14.3 mL/min/kg; Vd [32]: 1.6 L/kg; half-life [33]: 1.8 h |

More lines, in order of falling IC50 [23], values ahead:

| inhibition [1] | clearance [10] | Vd [11] | half-life [12] | bioavailability [13] | Cmax [14] | Tmax [15] | Papp B→A [19] | remaining at 0.5 h [20] | Papp A→B [21] | inhibition [22] | IC50 [23] | Structure (SMILES) | inhibition in vivo at 15 mg/kg [18] | also measured |
| --- | --- | --- | --- | --- | --- | --- | --- | --- | --- | --- | --- | --- | --- | --- |
| inactive | – | – | – | – | – | – | 21 ×10⁻⁶ cm/s | 36% | 21 ×10⁻⁶ cm/s | inactive | 72 nM | Cc1cc(C(=O)N2CCN(c3ccc(C(=O)NCCC4CC4)nn3)CC2)c(C(F)(F)F)o1 | < 30% | IC50 [24]: 62 nM |
| inactive | 21.7 mL/min/kg | 2.7 L/kg | 1.6 h | 49% | 900 nM | 3.3 h | 30 ×10⁻⁶ cm/s | 74% | 30 ×10⁻⁶ cm/s | inactive | 14 nM | O=C(NCCC1CC1)c1ccc(N2CCN(C(=O)c3cc(F)ccc3C(F)(F)F)CC2)nn1 | > 60% | inhibition in vivo at 1 mg/kg [2]: 61%; inhibition in vivo at 1 mg/kg [3]: 73%; Activity [4]: inactive; Activity [5]: inactive; Activity [6]: 20%; Activity [7]: 9%; Activity [8]: 24%; Activity [9]: 36%; ED50 [16]: 0.8 mg/kg; inhibition [17]: Dose-dependent effect |
| inactive | 21.7 mL/min/kg | 1.8 L/kg | 1.1 h | – | – | – | 23 ×10⁻⁶ cm/s | 92% | 25 ×10⁻⁶ cm/s | inactive | 11 nM | O=C(Nc1nc2ccccc2[nH]1)c1ccc(N2CCN(C(=O)c3ccccc3C(F)(F)F)CC2)nn1 | < 30% | AUC(0-inf) [26]: 1.6 µM·h; bioavailability [27]: 19%; AUC(0-inf) [28]: 0.6 µM·h; Tmax [29]: 0.5 h; Cmax [30]: 70 nM |
